Reference: ChEMBL document CHEMBL4689842, “EUbOPEN Chemogenomics Library wave 1” (2021)

Tested on: Fibroblast
Assay: Multiplex assay against human fibroblast
Type: toxicity, cell-based
Summary of the method: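 Per cents of healthy-nucleus cells form the tubulin, mitochondrial-mass and membrane-permeability phenotype values. Live cells were stained at seeding with Hoechst33342, BioTracker Green Microtubule Cytoskeleton Dye, MitoTracker Red and Annexin V Alexa Fluor 680. After compound addition they were imaged on a CQ1 microscope at 37°C and 5% CO2, and CellPathfinder machine-learning gating split them into Hoechst high-intensity objects or normal cells, normal cells into healthy, pyknosed or fragmented nuclei, and pyknosed cells into mitotic or apoptotic.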

[1] = 12 h, 1 µM, compound concentration 1 uM, replicate 1
[2] = 12 h, 1 µM, compound concentration 1 uM, replicate 2
[3] = 12 h, 10 µM, compound concentration 10 uM, replicate 1
[4] = 12 h, 10 µM, compound concentration 10 uM, replicate 2
[5] = 24 h, 1 µM, compound concentration 1 uM, replicate 1
[6] = 24 h, 1 µM, compound concentration 1 uM, replicate 2
[7] = 24 h, 10 µM, compound concentration 10 uM, replicate 1
[8] = 24 h, 10 µM, compound concentration 10 uM, replicate 2
[9] = 48 h, 1 µM, compound concentration 1 uM, replicate 1
[10] = 48 h, 1 µM, compound concentration 1 uM, replicate 2
[11] = 48 h, 10 µM, compound concentration 10 uM, replicate 1
[12] = 48 h, 10 µM, compound concentration 10 uM, replicate 2

CC[C@H](C)C(=O)O[C@H]1C[C@@H](C)C=C2C=C[C@H](C)[C@H](CC[C@@H]3C[C@@H](O)CC(=O)O3)[C@H]21 [LOVASTATIN]
Population Apoptotic (%) [1]: 63%
Population Fragmented Nuclei (%) [1]: 33%
Population Healthy Nuclei (%) [1]: 35%
Population Hoechst High Intensity Objects (%) [1]: 13%
Population Membrane Permeable-Phenotype (%) [1]: 23%
Population Mitochondria Different-Phenotype (%) [1]: 14%
Population Mitotic Cells (%) [1]: 36%
Population Normal (%) [1]: 86%
Population Pyknosed Nuclei (%) [1]: 31%
Population Tubulin-Different-Phenotype (%) [1]: 42%
Total Cell Count [1]: 69
Population Apoptotic (%) [2]: 25%
Population Fragmented Nuclei (%) [2]: 22%
Population Healthy Nuclei (%) [2]: 68%
Population Hoechst High Intensity Objects (%) [2]: 11%
Population Membrane Permeable-Phenotype (%) [2]: 3%
Population Mitochondria Different-Phenotype (%) [2]: 6%
Population Mitotic Cells (%) [2]: 75%
Population Normal (%) [2]: 88%
Population Pyknosed Nuclei (%) [2]: 8%
Population Tubulin-Different-Phenotype (%) [2]: 3%
Total Cell Count [2]: 87
Population Apoptotic (%) [3]: 50%
Population Fragmented Nuclei (%) [3]: 33%
Population Healthy Nuclei (%) [3]: 45%
Population Hoechst High Intensity Objects (%) [3]: 13%
Population Membrane Permeable-Phenotype (%) [3]: 22%
Population Mitochondria Different-Phenotype (%) [3]: 13%
Population Mitotic Cells (%) [3]: 50%
Population Normal (%) [3]: 86%
Population Pyknosed Nuclei (%) [3]: 22%
Population Tubulin-Different-Phenotype (%) [3]: 42%
Total Cell Count [3]: 115
Population Apoptotic (%) [4]: 100%
Population Fragmented Nuclei (%) [4]: 4%
Population Healthy Nuclei (%) [4]: 90%
Population Hoechst High Intensity Objects (%) [4]: 8%
Population Membrane Permeable-Phenotype (%) [4]: 10%
Population Mitochondria Different-Phenotype (%) [4]: 12%
Population Mitotic Cells (%) [4]: 0%
Population Normal (%) [4]: 91%
Population Pyknosed Nuclei (%) [4]: 4%
Population Tubulin-Different-Phenotype (%) [4]: 20%
Total Cell Count [4]: 54
Population Apoptotic (%) [5]: 44%
Population Fragmented Nuclei (%) [5]: 36%
Population Healthy Nuclei (%) [5]: 47%
Population Hoechst High Intensity Objects (%) [5]: 11%
Population Membrane Permeable-Phenotype (%) [5]: 11%
Population Mitochondria Different-Phenotype (%) [5]: 15%
Population Mitotic Cells (%) [5]: 55%
Population Normal (%) [5]: 88%
Population Pyknosed Nuclei (%) [5]: 16%
Population Tubulin-Different-Phenotype (%) [5]: 38%
Total Cell Count [5]: 62
Population Apoptotic (%) [6]: 40%
Population Fragmented Nuclei (%) [6]: 22%
Population Healthy Nuclei (%) [6]: 70%
Population Hoechst High Intensity Objects (%) [6]: 9%
Population Membrane Permeable-Phenotype (%) [6]: 0%
Population Mitochondria Different-Phenotype (%) [6]: 4%
Population Mitotic Cells (%) [6]: 60%
Population Normal (%) [6]: 90%
Population Pyknosed Nuclei (%) [6]: 7%
Population Tubulin-Different-Phenotype (%) [6]: 4%
Total Cell Count [6]: 93
Population Apoptotic (%) [7]: 43%
Population Fragmented Nuclei (%) [7]: 26%
Population Healthy Nuclei (%) [7]: 48%
Population Hoechst High Intensity Objects (%) [7]: 14%
Population Membrane Permeable-Phenotype (%) [7]: 19%
Population Mitochondria Different-Phenotype (%) [7]: 10%
Population Mitotic Cells (%) [7]: 56%
Population Normal (%) [7]: 85%
Population Pyknosed Nuclei (%) [7]: 24%
Population Tubulin-Different-Phenotype (%) [7]: 28%
Total Cell Count [7]: 110
Population Apoptotic (%) [8]: 28%
Population Fragmented Nuclei (%) [8]: 8%
Population Healthy Nuclei (%) [8]: 79%
Population Hoechst High Intensity Objects (%) [8]: 7%
Population Membrane Permeable-Phenotype (%) [8]: 8%
Population Mitochondria Different-Phenotype (%) [8]: 4%
Population Mitotic Cells (%) [8]: 71%
Population Normal (%) [8]: 92%
Population Pyknosed Nuclei (%) [8]: 11%
Population Tubulin-Different-Phenotype (%) [8]: 23%
Total Cell Count [8]: 74
Population Apoptotic (%) [9]: 66%
Population Fragmented Nuclei (%) [9]: 55%
Population Healthy Nuclei (%) [9]: 39%
Population Hoechst High Intensity Objects (%) [9]: 9%
Population Membrane Permeable-Phenotype (%) [9]: 26%
Population Mitochondria Different-Phenotype (%) [9]: 0%
Population Mitotic Cells (%) [9]: 33%
Population Normal (%) [9]: 90%
Population Pyknosed Nuclei (%) [9]: 5%
Population Tubulin-Different-Phenotype (%) [9]: 39%
Total Cell Count [9]: 64
Population Apoptotic (%) [10]: 33%
Population Fragmented Nuclei (%) [10]: 17%
Population Healthy Nuclei (%) [10]: 73%
Population Hoechst High Intensity Objects (%) [10]: 7%
Population Membrane Permeable-Phenotype (%) [10]: 23%
Population Mitochondria Different-Phenotype (%) [10]: 6%
Population Mitotic Cells (%) [10]: 66%
Population Normal (%) [10]: 92%
Population Pyknosed Nuclei (%) [10]: 9%
Population Tubulin-Different-Phenotype (%) [10]: 23%
Total Cell Count [10]: 69
Population Apoptotic (%) [11]: 71%
Population Fragmented Nuclei (%) [11]: 58%
Population Healthy Nuclei (%) [11]: 33%
Population Hoechst High Intensity Objects (%) [11]: 20%
Population Membrane Permeable-Phenotype (%) [11]: 19%
Population Mitochondria Different-Phenotype (%) [11]: 3%
Population Mitotic Cells (%) [11]: 28%
Population Normal (%) [11]: 80%
Population Pyknosed Nuclei (%) [11]: 7%
Population Tubulin-Different-Phenotype (%) [11]: 29%
Total Cell Count [11]: 115
Population Fragmented Nuclei (%) [12]: 37%
Population Healthy Nuclei (%) [12]: 52%
Population Hoechst High Intensity Objects (%) [12]: 15%
Population Membrane Permeable-Phenotype (%) [12]: 14%
Population Mitochondria Different-Phenotype (%) [12]: 2%
Population Normal (%) [12]: 84%
Population Pyknosed Nuclei (%) [12]: 10%
Population Tubulin-Different-Phenotype (%) [12]: 34%
Total Cell Count [12]: 79
